In ChEMBL document CHEMBL3124924, “Bifunctional ethyl 2-amino-4-methylthiazole-5-carboxylate derivatives: synthesis and in vitro biological evaluation as antimicrobial and anticancer agents” (2014):
Values after ≈ are worked out from the molar mass of the structure shown.

Assays:
Format in all cases: functional
Staphylococcus aureus [1] = experiment: Antibacterial activity against Staphylococcus aureus ATCC 6538 assessed as growth inhibition after 48 hrs by two-fold serial dilution assay; details: ATCC 6538, 48 h
Method in brief: (§1)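 Twofold serial broth dilution run on compounds giving inhibition zones of 13 mm or more. Organisms pre-grown in suitable broth at 37 °C, 24 h for bacteria and 48 h for fungi. Dilution series 200, 100, 50, 25, 12.5, 6.25. Each 5 mL tube inoculated with 0.1 mL and incubated 37 °C for 48 h. Tubes scored for presence or absence of growth.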

Escherichia coli [2] = experiment: Antibacterial activity against Escherichia coli ATCC 25922 assessed as growth inhibition at 1 mg/mL after 24 hrs by agar-cup diffusion method; details: ATCC 25922, 24 h, read-out: DIZ
Method in brief: (§2)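 Agar-cup diffusion: 1 mL of 6 h broth culture seeded per 100 mL molten sterile agar at 45 °C and poured into plates. 8 mm cups cut, each filled with 0.1 mL of 1 mg/mL test solution. Incubated 37 °C for 24 h, 48 h for C. albicans. DMSO control per organism. Inhibition zone diameter in mm, mean of three measurements.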

Bacillus spizizenii [3] = experiment: Antibacterial activity against Bacillus subtilis ATCC 6633 assessed as growth inhibition at 1 mg/mL after 24 hrs by agar-cup diffusion method; details: ATCC 6633, 24 h, read-out: DIZ; method in brief: as §2
RPMI-8226 = experiment: Cytotoxicity against human RPMI8226 cells assessed as growth inhibition at 10 uM after 48 hrs by SRB assay; details: RPMI-8226, 48 h, read-out: GI
Method in brief: (§3)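 NCI-60 one-dose primary screen run by the NCI Drug Evaluation Branch across the full 60-line panel. Single high-dose treatment with 48 h continuous drug exposure. Cell growth estimated by sulforhodamine B protein staining. Results given as percent growth of treated cells and expressed as percentage growth inhibition.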

SK-MEL-2 = experiment: Cytotoxicity against human SK-MEL-2 cells assessed as growth inhibition at 10 uM after 48 hrs by SRB assay; details: SK-MEL-2, 48 h, read-out: GI; method in brief: as §3
HCT-116 = experiment: Cytotoxicity against human HCT116 cells assessed as growth inhibition at 10 uM after 48 hrs by SRB assay; details: HCT-116, 48 h, read-out: GI; method in brief: as §3
SNB-75 = experiment: Cytotoxicity against human SNB75 cells assessed as growth inhibition at 10 uM after 48 hrs by SRB assay; details: SNB-75, 48 h, read-out: GI; method in brief: as §3
CCRF-CEM = experiment: Cytotoxicity against human CCRF-CEM cells assessed as growth inhibition at 10 uM after 48 hrs by SRB assay; details: read-out: GI; method in brief: as §3
MDA-MB-468 = experiment: Cytotoxicity against human MDA-MB-468 cells assessed as growth inhibition at 10 uM after 48 hrs by SRB assay; details: MDA-MB-468, 48 h, read-out: GI; method in brief: as §3
Bacillus spizizenii [4] = experiment: Bactericidal activity against Bacillus subtilis ATCC 6633 after 18 hrs; details: ATCC 6633, 18 h
Method in brief: (§4)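 Continuation of the broth-dilution MIC test. A loopful from each tube without visible growth spread on a quarter of a Mueller-Hinton agar plate and incubated 18 h. Lowest concentration giving no growth on subculture taken as the MBC.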

Escherichia coli [5] = experiment: Bactericidal activity against Escherichia coli ATCC 25922 after 18 hrs; details: ATCC 25922, 18 h; method in brief: as §4
[6] = Cytotoxicity against human Hs578T cells assessed as growth inhibition at 10 uM after 48 hrs by SRB assay; details: Hs-578T, read-out: GI; method in brief: as §3
SF-268 = experiment: Cytotoxicity against human SF268 cells assessed as growth inhibition at 10 uM after 48 hrs by SRB assay; details: SF-268, 48 h, read-out: GI; method in brief: as §3
HT-29 = experiment: Cytotoxicity against human HT-29 cells assessed as growth inhibition at 10 uM after 48 hrs by SRB assay; details: HT-29, 48 h, read-out: GI; method in brief: as §3
SK-MEL-5 = experiment: Cytotoxicity against human SK-MEL-5 cells assessed as growth inhibition at 10 uM after 48 hrs by SRB assay; details: SK-MEL-5, 48 h, read-out: GI; method in brief: as §3
T47D = experiment: Cytotoxicity against human T47D cells assessed as growth inhibition at 10 uM after 48 hrs by SRB assay; details: read-out: GI; method in brief: as §3
PC-3 = experiment: Cytotoxicity against human PC3 cells assessed as growth inhibition at 10 uM after 48 hrs by SRB assay; details: PC-3, 48 h, read-out: GI; method in brief: as §3
Pseudomonas aeruginosa [7] = experiment: Antibacterial activity against Pseudomonas aeruginosa ATCC 27853 assessed as growth inhibition after 48 hrs by two-fold serial dilution assay; details: ATCC 27853, 48 h; method in brief: as §1
UACC-62 = experiment: Cytotoxicity against human UACC62 cells assessed as growth inhibition at 10 uM after 48 hrs by SRB assay; details: UACC-62, 48 h, read-out: GI; method in brief: as §3
HOP-92 = experiment: Cytotoxicity against human HOP92 cells assessed as growth inhibition at 10 uM after 48 hrs by SRB assay; details: HOP-92, 48 h, read-out: GI; method in brief: as §3
SW-620 = experiment: Cytotoxicity against human SW620 cells assessed as growth inhibition at 10 uM after 48 hrs by SRB assay; details: SW-620, 48 h, read-out: GI; method in brief: as §3
NCI-H522 = experiment: Cytotoxicity against human NCI-H522 cells assessed as growth inhibition at 10 uM after 48 hrs by SRB assay; details: NCI-H522, 48 h, read-out: GI; method in brief: as §3
HCT-15 = experiment: Cytotoxicity against human HCT15 cells assessed as growth inhibition at 10 uM after 48 hrs by SRB assay; details: HCT-15, 48 h, read-out: GI; method in brief: as §3
U-251 = experiment: Cytotoxicity against human U251 cells assessed as growth inhibition at 10 uM after 48 hrs by SRB assay; details: U-251, 48 h, read-out: GI; method in brief: as §3
Escherichia coli [8] = experiment: Antibacterial activity against Escherichia coli ATCC 25922 assessed as growth inhibition after 48 hrs by two-fold serial dilution assay; details: ATCC 25922, 48 h; method in brief: as §1
Pseudomonas aeruginosa [9] = experiment: Bactericidal activity against Pseudomonas aeruginosa ATCC 27853 after 18 hrs; details: ATCC 27853, 18 h; method in brief: as §4
MCF7 = experiment: Cytotoxicity against human MCF7 cells assessed as growth inhibition at 10 uM after 48 hrs by SRB assay; details: MCF7, 48 h, read-out: GI; method in brief: as §3
Bacillus spizizenii [10] = experiment: Antibacterial activity against Bacillus subtilis ATCC 6633 assessed as growth inhibition after 48 hrs by two-fold serial dilution assay; details: ATCC 6633, 48 h; method in brief: as §1
NCI-H322M = experiment: Cytotoxicity against human NCI-H322M cells assessed as growth inhibition at 10 uM after 48 hrs by SRB assay; details: read-out: GI; method in brief: as §3
Staphylococcus aureus [11] = experiment: Bactericidal activity against Staphylococcus aureus ATCC 6538 after 18 hrs; details: ATCC 6538, 18 h; method in brief: as §4
[12] = Cytotoxicity against human UO31 cells assessed as growth inhibition at 10 uM after 48 hrs by SRB assay; details: UO-31, 48 h, read-out: GI; method in brief: as §3
A498 = experiment: Cytotoxicity against human A498 cells assessed as growth inhibition at 10 uM after 48 hrs by SRB assay; details: A498, 48 h, read-out: GI; method in brief: as §3
[13] = Cytotoxicity against human NCI-ADR-RES cells assessed as growth inhibition at 10 uM after 48 hrs by SRB assay; details: read-out: GI; method in brief: as §3

`CCOC(=O)c1sc(NC(=O)Nc2ccccc2)nc1C` showed an MIC (Staphylococcus aureus [1]) of 25 µg/mL (≈ 81.9 µM), a zone of inhibition at 1000 µg/mL (Escherichia coli [2]) of over 13 mm and a zone of inhibition at 1000 µg/mL (Bacillus spizizenii [3]) of over 13 mm. It also gave an inhibition of growth at 10 µM (RPMI-8226) of 22.8%, an inhibition of growth at 10 µM (SK-MEL-2) of 77.6% and an inhibition of growth at 10 µM (HCT-116) of 16.3%. It also gave an inhibition of growth at 10 µM (SNB-75) of 47.2%, an inhibition of growth at 10 µM (CCRF-CEM) of 22% and an inhibition of growth at 10 µM (MDA-MB-468) of 18.4%. The MBC (Bacillus spizizenii [4]) was 50 µg/mL (≈ 164 µM), the MBC (Escherichia coli [5]) was 25 µg/mL (≈ 81.9 µM) and the inhibition of growth at 10 µM [6] was 6.4%. For the same compound, the inhibition of growth at 10 µM (SF-268) was 4.88%, the inhibition of growth at 10 µM (HT-29) was 24.1% and the inhibition of growth at 10 µM (SK-MEL-5) was 4.58%. It also gave an inhibition of growth at 10 µM (T47D) of 12.6%, an inhibition of growth at 10 µM (PC-3) of 4.18% and an MIC (Pseudomonas aeruginosa [7]) of 50 µg/mL (≈ 164 µM). It also gave an inhibition of growth at 10 µM (UACC-62) of 20%, an inhibition of growth at 10 µM (HOP-92) of 64.2% and an inhibition of growth at 10 µM (SW-620) of 2.85%. For the same compound, the inhibition of growth at 10 µM (NCI-H522) was 2.64%, the inhibition of growth at 10 µM (HCT-15) was under 10% and the inhibition of growth at 10 µM (U-251) was 9.58%. The MIC (Escherichia coli [8]) was 25 µg/mL (≈ 81.9 µM), the MBC (Pseudomonas aeruginosa [9]) was 100 µg/mL (≈ 327 µM) and the inhibition of growth at 10 µM (MCF7) was 7.17%. The MIC (Bacillus spizizenii [10]) was 50 µg/mL (≈ 164 µM), the inhibition of growth at 10 µM (NCI-H322M) was under 10% and the MBC (Staphylococcus aureus [11]) was 25 µg/mL (≈ 81.9 µM). It also gave an inhibition of growth at 10 µM [12] of 16.1%, an inhibition of growth at 10 µM (A498) of 28.9% and an inhibition of growth at 10 µM [13] of 13.9%.
